Among the data in PubChem BioAssay AID573 (SRMLSC, 2007) are growth inhibition values, retold here.

Screen size: about 65,000 compounds; about 1,400 (2.2%) were called active.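 How the source made its calls: active means growth inhibition at or above a cutoff equal to the mean over every tested compound plus 3 SD (cut at about 60% in these data); inactive means the rest.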 This excerpt belongs to a sample that is enriched for actives.

The experiment is described as follows: growth inhibitors of E. coli tolC mutant, primary screen, strain BW25113 ΔtolC::kan, 384-well (AID 573).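 Further: growth measured after 20 h incubation at 37 °C.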 The settings on record: OD615, active compounds read high, screened at 10 µM (by protocol). The gist of the method:
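signal = optical density read at 615 nm | test system = E. coli ΔtolC::kan strain BW25113 | timing = 20 h compound exposure of bacteria at 37 °C | buffer or medium = LB medium plus 50 µg/mL kanamycin | compound dosing = 10 µM final, single dose | evaluation = % inhibition of E. coli growth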
On to `C=CCNC(=O)CCCOc1cccc(C)c1`, for which the growth inhibition was -3.22% (inactive).

As to `O=C(c1ccco1)N1CCN(C(=O)c2ccc(COc3ccc(F)cc3)o2)CC1`, the growth inhibition was 1.7% (inactive). With `Cc1nc2c(C(=O)NCc3ccc4c(c3)OCO4)c[nH]n2c(=O)c1Cc1ccccc1F`, the growth inhibition is 100% (active). The figure for `COC(=O)c1ccc2c(c1)S(=O)(=O)NC(=NCCCN1CCOCC1)S2` is -18.4% (inactive); for `c1ccc2[nH]c(NCCN3CCOCC3)nc2c1` it is -17.2% (inactive); for `CC1CCCN(Cc2nc3c(c(=O)n(C)c(=O)n3C)n2CC(=O)c2ccccc2)C1` (stereo not given) it is 13.4% (inactive).

As for `N#CCCN1CCN(S(=O)(=O)c2ccc(S(=O)(=O)NC3CCCCC3)cc2)CC1`, the growth inhibition was -0.61% (inactive). The figure for `CCOC(=O)C1CCN(c2ncnc3c2oc2ccc(Br)cc23)CC1` is 100% (active); for `Cc1ccc(SCCN2C(=O)NC(C)(C)C2=O)cc1` it is 13.1% (inactive); for `COc1ccc(-c2nnc(SC(=O)N3c4ccccc4Sc4ccccc43)o2)cc1` it is 0.32% (inactive).

For the compound `CCCn1c(=O)c2[nH]c(C3CCCC3)nc2n(CCC)c1=O`, the growth inhibition was 5.97% (inactive). `CCOc1ccc(C(C)C)cc1S(=O)(=O)n1nc(C)cc1C`: the growth inhibition is 24.3% (inactive).

For the compound `Fc1ccc(Cn2nnnc2C(c2cccs2)N2CCCCCC2)cc1` (stereo not given), the growth inhibition was 85.7% (active). Consider `CCOC(=O)C1Cn2c(nc3c(c2=O)C(C)(CC)Cc2ccccc2-3)S1` (stereo not given), for which the growth inhibition was 67.9% (active). Then `O=C(NCc1ccco1)c1sc2cccc(F)c2c1Cl`, with -1.49% (inactive); and `Cc1nnc(SCC(=O)NCCOc2ccc(Cl)cc2)n1-c1ccccc1`, with -1.57% (inactive); and `CC(C)(CSc1nncn1/N=C/c1ccco1)NS(=O)(=O)c1ccc(Cl)cc1`, with 15.6% (inactive). As for `CCN=C1SC(CC(=O)Nc2ccc(C)cc2)C(=O)N1CC` (stereo not given), the growth inhibition is -9.63% (inactive). In the case of `O=C(Nc1ccccc1N1CCCCC1)c1ccc2nccnc2c1`, the growth inhibition is 28.8% (inactive). The figure for `Cn1c(=O)c2c(nc(Br)n2CCSc2nc3ccccc3o2)n(C)c1=O` is 4.61% (inactive); for `COc1ccc(OC)c2c(N)c(C#N)c(C(F)(F)C(F)(F)F)nc12` it is 2.98% (inactive).

Turning to `CCOc1ccc(Nc2oc(Cc3ccccc3)nc2C#N)cc1`, the growth inhibition is 31.9% (inactive). The figure for `O/N=C1\CC2(Cc3nonc31)OCCO2` is -23.4% (inactive).

As for `COc1ccc2c(c1)OC(O)(C(F)(F)C(F)F)CC2=O` (stereo not given), the growth inhibition is 100% (active). The figure for `CCOC(=O)c1[nH]c2ccc(OC)cc2c1NC(=O)N1CCOCC1` is -1.42% (inactive). Then `c1ccc(Nc2nc(-c3ccncc3)cs2)nc1`, with -16.7% (inactive). For the compound `C=CCn1c(CSc2nc3ccccc3s2)nnc1SCC(=O)NCc1ccco1`, the growth inhibition was 29.4% (inactive). Then `Cc1cc(Nc2ccccc2)n(C(=O)c2ccc(N)cc2)n1`, with 25.2% (inactive); and `O=C1CCCC2=C1C(c1cccs1)n1nc(SCc3ccccc3)nc1N2` (stereo not given), with 87.2% (active); and `CCOC(=O)c1nnn(-c2nonc2OC)c1-c1ccccc1`, with 8.09% (inactive).

With `Nc1nonc1-c1nc2ccccc2n1Cc1ccc(F)cc1`, the growth inhibition was -8.77% (inactive).

Take `CCOC(=O)N1CCC(NC(=O)Cn2cc3c(n2)CCCCC3)CC1`: the growth inhibition was -12.2% (inactive). The figure for `CCOC(=O)CSc1nnc(-c2cccc(Br)c2)o1` is -4.64% (inactive). The figure for `O=C(NCc1ccco1)c1cc2sccc2n1Cc1ccc(F)cc1` is 56.9% (inactive); for `Cc1cccc2nc(CNc3ccc(F)cc3)cn12` it is 4.83% (inactive); for `CCOc1ccccc1Oc1cn[nH]c1-c1ccc(OC)cc1O` it is 98.2% (active). Then `Cc1cc(NC(=O)CN2CCC(O)(c3cccc(F)c3)CC2)no1`, with -18.6% (inactive).

On to `O=C(Nc1ccc(Cl)cn1)Nc1cccs1`, for which the growth inhibition was 6.13% (inactive).

With `C=CCn1c(N)c(C(=O)OCC(C)C)c2nc3ccccc3nc21`, the growth inhibition was 30.8% (inactive). Then `Cc1nc2c(-c3ccccc3)c(C)[nH]n2c(=O)c1Cl`, with 98% (active); and `O=C(NCc1cccs1)C1CCN(S(=O)(=O)c2ccc3c(c2)OCCO3)CC1`, with -14.5% (inactive); and `C[C@H](NC(=O)OC(C)(C)C)c1nnc(SCC(=O)Nc2ccc(Br)cc2)o1`, with 15.3% (inactive). The figure for `O=C(Nc1ccccc1N1CCCCC1)c1cccc(F)c1` is 100% (active); for `CCN(CC(=O)NC(C)C)C(=O)CCNC(=O)c1ccc(Cl)cc1` it is -4.01% (inactive). The figure for `CCOC(=O)C1CCN(C(=O)C2CCN(S(=O)(=O)N3CCCC3)CC2)CC1` is -4.22% (inactive); for `COC(=O)CSC1=C(C#N)C(c2ccccc2OC)C(C(=O)OC)C(=O)N1` (stereo not given) it is -1.55% (inactive); for `CS(=O)(=O)N(CC(=O)N1CCN(c2cccc(Cl)c2)CC1)c1ccccc1` it is 1.41% (inactive).

`COc1ccc(CCN(C)CCN2C(=O)c3ccccc3C2=O)cc1OC`: the growth inhibition is -13.3% (inactive).

Regarding `CC1CCCN(c2ccc(C(=O)NCCc3ccccc3)cn2)C1` (stereo not given), the growth inhibition is 61.4% (active).

With `CC(C)OCCCNc1ncnc2c1[nH]c1ccc(F)cc12`, the growth inhibition was 96.2% (active). The figure for `Cn1c(=O)[nH]c(=O)c2c1nc(NCCCn1ccnc1)n2Cc1cccc(Br)c1` is -18.6% (inactive). Then `CCCCc1nc2c(=O)[nH]c3ccccc3c2o1`, with -2.92% (inactive). Then `COc1ccc(CCNC(=O)c2cc3sccc3n2C)cc1OC`, with 7.67% (inactive); and `CCCN(CCC)C(=O)C1c2ccccc2Oc2ccccc21`, with 17.6% (inactive).

On to `COc1ccc(N2CCN(Cc3cc(=O)oc4ccc5ccccc5c34)CC2)cc1`, for which the growth inhibition is 11.6% (inactive). The figure for `COC(=O)c1sc(=S)n(-c2ccccc2)c1N` is -12.6% (inactive); for `CCOC(=O)c1c(CN2CCOCC2)n(-c2ccccc2)c2ccc(O)cc12` it is 65.2% (active).

`COc1ccc2c(c1)CCc1c(C(=O)N3CCc4ccccc4C3)noc1-2`: the growth inhibition was 77.6% (active). The figure for `CCOCC(=O)Nc1sc2c(c1C(=O)OCC)CCCC2` is 42.8% (inactive); for `CCCc1cc(=O)n2[nH]c(SCc3ccccc3)nc2n1` it is 11.2% (inactive); for `CCCOc1ccc2c3c(c(=O)oc2c1OCCC)CCC3` it is 73% (active). Then `COc1cccc(NC(=O)C2CCCN2C(=O)OCc2ccccc2)c1` (stereo not given), with -9.18% (inactive).

With `Nc1cc(=O)nc(SCc2ccccc2)n1Cc1ccco1`, the growth inhibition was 7.07% (inactive). For the compound `CC(C)COC(=O)C1C2C=CC3(CN(C(C)c4ccc(Br)cc4)C(=O)C13)O2` (stereo not given), the growth inhibition is -3.74% (inactive). Then `COC(=O)c1ccc(/C=N\n2c(C)nnc2C)cc1`, with -9.6% (inactive); and `Oc1c(C(c2ccccn2)N2CCOCC2)ccc2cccnc12` (stereo not given), with 29.8% (inactive); and `O=C(Cn1nnc(-c2ccc3c(c2)OCO3)n1)NCc1ccco1`, with 7.12% (inactive). The figure for `CCOC(=O)c1c(NC(=O)CSc2nnc(CN3CCOCC3)n2C)sc2c1CCCC2` is 5.6% (inactive); for `Cc1cc(C)n(-c2nc(SCC(=O)N3CCCC3)c3c4c(sc3n2)CCCC4)n1` it is 85.9% (active); for `CCCc1cc(=O)[nH]c(SCc2ccc(C#N)cc2)n1` it is 14.9% (inactive).

Take `O=C(Nc1ccc(-c2nnc(-c3ccccc3)o2)cc1)c1ccc(Br)o1`: the growth inhibition was -0.33% (inactive). The figure for `COc1ccc(C(C(O)C(=O)c2c[nH]c3ccccc23)N2CCN(c3ccccc3)CC2)cc1` (stereo not given) is 72.1% (active); for `CCCCCCn1c(CN2CCCCC2)nc2c1c(=O)n(C)c(=O)n2C` it is -3.32% (inactive); for `O=C(NCCCN1CCCCCC1)C1CC(=O)N(C2CCCC2)C1` (stereo not given) it is -11.7% (inactive).

In the case of `CC(C)CCNC(=O)CCNS(=O)(=O)c1ccc(Cl)cc1`, the growth inhibition is 7.04% (inactive). Then `CCOC(=O)c1ccc(NC(=O)CS(=O)(=O)c2cn(CC)c3ccccc23)cc1`, with 12.6% (inactive). With `CS(=O)(=O)N(Cc1nc2sc3c(c2c(=O)[nH]1)CCCC3)C1CCCCC1`, the growth inhibition was 83.8% (active). With `CCc1nnc(NC(=O)C2CCCN2S(=O)(=O)c2ccccc2)s1` (stereo not given), the growth inhibition is 3.73% (inactive). The figure for `CC(C)Cn1c(N)c(C(=O)NCc2cccs2)c2nc3ccccc3nc21` is 79.5% (active). As to `CCOC(=O)c1c(C)[nH]c(C)c1C(=O)CSc1nc(N)cc(N)n1`, the growth inhibition is -1.68% (inactive). Take `O.O.O.O=S(=O)([O-])OC[C@H]1O[C@@H](O[C@]2(COS(=O)(=O)[O-])O[C@H](OS(=O)(=O)[O-])[C@@H](OS(=O)(=O)[O-])[C@@H]2OS(=O)(=O)[O-])[C@H](OS(=O)(=O)[O-])[C@@H](OS(=O)(=O)[O-])[C@@H]1OS(=O)(=O)[O-].[Al]`: the growth inhibition was -6.62% (inactive). For the compound `CCOc1ccccc1NC(=O)CCN1CCN(S(=O)(=O)c2ccc(OC)cc2)CC1`, the growth inhibition was -7.02% (inactive). With `NC(=O)c1ccccc1NC(=O)c1ccccc1F`, the growth inhibition was -2.79% (inactive). Consider `CC1=CC(C)(C)N(C(=O)CSc2nccn2C)c2cc(C)ccc21`, for which the growth inhibition is 5.87% (inactive).

On to `CCc1nnc(NC(=O)c2ccc(S(=O)(=O)NC3CCCCC3)cc2)s1`, for which the growth inhibition was 18.5% (inactive). Regarding `Cc1ccc(C)c(S(=O)(=O)N2CC(=O)Nc3ccccc32)c1`, the growth inhibition is 17.8% (inactive).

As for `Cc1ccc(C)c(S(=O)(=O)n2cnc3ccccc32)c1`, the growth inhibition was 7.6% (inactive). Then `Cc1cc(=O)[nH]c(=S)[nH]1`, with -13.2% (inactive).

`Cc1ccc(OCc2nc(C#N)c(N3CCCC3)o2)cc1`: the growth inhibition was 5.67% (inactive). Then `COc1cc2ccccc2cc1C(=O)Nc1ccc(S(=O)(=O)Nc2cc(C)on2)cc1`, with 78.6% (active). Then `Cc1ccc(OCC(=O)Nc2ccc(-c3nnc(-c4ccco4)o3)cc2)cc1`, with -19.2% (inactive); and `COc1ccc(CC(=O)Nc2ccc(-c3nnc(-c4ccccc4)o3)cc2)cc1`, with -6.58% (inactive); and `COc1ccccc1Nc1ncnc2c1oc1ccccc12`, with -1.75% (inactive). The figure for `CCCCCn1c(SCCC(C)C)nc2c1c(=O)[nH]c(=O)n2C` is 64.3% (active). For the compound `COc1ccccc1-c1cc(C(=O)N2CCCCC2)no1`, the growth inhibition was 7.63% (inactive).
